Experimental findings from the RNAGym collection of RNA variant scans (doi:10.1126/science.aae0568) are described below.

The chains are these.
B1: tRNA (parent)
chain: GUUCCGUUGGCGUAAUGGUAACGCGUCUCCCUCCUAAGGAGAAGACUGCGGGUUCGAGUCCCGUACGGAACG

Variants at the floor of the assay were thinned out.

In this data set the parent is B1. The experiment in a line: yeast fitness relative to wild type (ratio to wild type); higher = fitter; tRNA-Arg(CCU), competitive growth, 37 C, YPD. In outline: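 Changes in genotype frequencies gave Darwinian fitness relative to wild type. Frequencies were read by 100-nucleotide paired-end sequencing of gene amplicons before and after pooled Saccharomyces cerevisiae strains, carrying tRNA-Arg(CCU) gene variants at the native locus, were competed in YPD at 37°C for 24 hours in six replicates. A genotype was kept only with ≥ 100 starting reads, and estimates < 0.5 were set to 0.5.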
For the variant C11G G39A A40C C60U G68U, the yeast fitness was at most 0.5.

Consider C11G C24U C49A, for which the yeast fitness worked out at 0.547.

C11G G25A C30U A37C C46U: the yeast fitness is 0.568.

Turning to C11G G23C A36U G44C, the yeast fitness worked out at 0.748.

In the case of C11G C22U C30A, the yeast fitness is at most 0.5.

Take C11G G41A A70G: the yeast fitness is at most 0.5.

For C11G C22U G63C, the yeast fitness is at most 0.5.

C11G G23A G38A G39C G50A G56C: the yeast fitness is 0.613.

As to C11G C30G C34A A37C C46U, the yeast fitness is at most 0.5.

With C11G C46U G51C C66G, the yeast fitness was at most 0.5.

In the case of C11G C29U C31U C34U C62A C66U, the yeast fitness was at most 0.5.

C11G G12C A21G U35A G51A: the yeast fitness turned out to be 0.732.

For C11G G41A U47A C49U U59C G67C A70U, the yeast fitness was at most 0.5.

Consider C11G G44C A57C, for which the yeast fitness is at most 0.5.

In the case of C11G C24U A42U A43U C66U, the yeast fitness was at most 0.5.

For the variant C11G C24A A43C, the yeast fitness was at most 0.5.

Take C11G C30U G39A A45C C49U: the yeast fitness amounted to 0.614.

Regarding C11G C31U C33A C66U, the yeast fitness was at most 0.5.

As to C11G G12A A42U, the yeast fitness is at most 0.5.

For C11G C27A G38A A65C, the yeast fitness stood at 0.557.

Consider C11G G58A A69U, for which the yeast fitness was determined as 0.571.

For C11G G12A A21G G58A C62G, the yeast fitness is 0.532.

Regarding C11G C29A A43C, the yeast fitness came to 0.572.

C11G G25A U35C A36U: the yeast fitness is at most 0.5.

On to C11G C49U C61A A70G, for which the yeast fitness is at most 0.5.

In the case of C11G G23A C31U C33G C34U A36G, the yeast fitness was at most 0.5.

With C11G C33G C62G, the yeast fitness was at most 0.5.

As for C11G U13G G56A A69C, the yeast fitness was at most 0.5.

Take C11G G23C A36U G44C C62A: the yeast fitness was at most 0.5.

Consider C11G U32G C33U A37U A65G, for which the yeast fitness is 0.627.

For C11G G52A A69C, the yeast fitness is at most 0.5.

Consider C11G C34A G41C G51C G56A, for which the yeast fitness was at most 0.5.

C11G G18A G44U A65C: the yeast fitness is at most 0.5.

As to C11G U16A A21G C24U, the yeast fitness was at most 0.5.

Regarding C11G C49U G58C C61A A65U, the yeast fitness was at most 0.5.

In the case of C11G C29A A43C C66A, the yeast fitness was at most 0.5.

Consider C11G C24U A42U A43U, for which the yeast fitness amounted to 0.653.

Regarding C11G C29G C31G U54C U64A, the yeast fitness was at most 0.5.

With C11G C46U A65U, the yeast fitness was determined as 0.561.

With C11G G18U C22U C33U A43G, the yeast fitness was at most 0.5.

For C11G C31G U47C C55G, the yeast fitness is at most 0.5.

Consider C11G G18A A21C C49U, for which the yeast fitness was at most 0.5.

Turning to C11G C24U, the yeast fitness was determined as 0.583.

On to C11G C24G, for which the yeast fitness was at most 0.5.

As for C11G G25A C27U, the yeast fitness came out at 0.687.

As to C11G G38A, the yeast fitness was found to be 0.63.

Turning to C11G G25C G48C G51C C66A, the yeast fitness was at most 0.5.

For the variant C11G C34U C55U, the yeast fitness is at most 0.5.

Consider C11G C34G A36C, for which the yeast fitness was at most 0.5.

In the case of C11G C27G C30G A70C, the yeast fitness worked out at 0.689.

For C11G C61G A69U, the yeast fitness was at most 0.5.

As for C11G C24G A42U, the yeast fitness was at most 0.5.

C11G C33U: the yeast fitness was at most 0.5.

Regarding C11G G17U A21U A42U, the yeast fitness was at most 0.5.

With C11G U26A C27A C29G C46A G50A U59G, the yeast fitness amounted to 0.73.

C11G C30G C49U C61G A70G: the yeast fitness was at most 0.5.

As for C11U A14C C22U A43C, the yeast fitness is at most 0.5.

For C11G U35C C46U C61U, the yeast fitness was at most 0.5.

Take C11G U32A G68A: the yeast fitness worked out at 0.746.

For C11G G17C A40G G44C U59C A70G, the yeast fitness is 0.603.

As for C11G C27U U32A G52A C60U A70C, the yeast fitness is at most 0.5.

In the case of C11G C55A G63A, the yeast fitness was found to be 0.553.

On to C11G G39C U47C, for which the yeast fitness was at most 0.5.

In the case of C11G U28A C66U A70U, the yeast fitness was at most 0.5.

Consider C11G U16A A70U, for which the yeast fitness stood at 0.553.

C11G U16A G48C A57U: the yeast fitness was at most 0.5.

As to C11G G18C A69U, the yeast fitness is at most 0.5.

With C11G G63C, the yeast fitness was found to be 0.543.

With C11G G63A, the yeast fitness turned out to be 0.605.

As for C11G C27U C33U, the yeast fitness was determined as 0.584.

C11G C34U G44C G50C U53C: the yeast fitness was at most 0.5.

On to C11G C34A A36U G48A G52C C60A C62U, for which the yeast fitness is at most 0.5.

As for C11G U16A C30A, the yeast fitness was 0.583.

Consider C11G U16A A20G C30A, for which the yeast fitness is at most 0.5.

As for C11G C31G A42U, the yeast fitness amounted to 0.527.

For C11G U47A C62G C66G, the yeast fitness is at most 0.5.

On to C11G G68A, for which the yeast fitness was 0.64.

Turning to C11G U16A C29U A69C, the yeast fitness was found to be 0.538.

Take C11G U16A C22U G51C C60U G67A: the yeast fitness was at most 0.5.

As to C11G C29G C31G, the yeast fitness is at most 0.5.

As for C11G C46G C62A, the yeast fitness was at most 0.5.

For C11G G39C G56C C61U, the yeast fitness is at most 0.5.

As for C11G G41A, the yeast fitness was found to be 0.586.

For C11G C27G C29G C34U, the yeast fitness was 0.599.

C11G U28A: the yeast fitness was at most 0.5.

On to C11G U35A G63C, for which the yeast fitness turned out to be 0.602.

On to C11G C30U C46G G58C, for which the yeast fitness was 0.617.

In the case of C11G C24A C66U, the yeast fitness is at most 0.5.

Take C11G U28G A37G: the yeast fitness was at most 0.5.

On to C11G C24U A42G, for which the yeast fitness is at most 0.5.

As for C11G G12A U19C, the yeast fitness is at most 0.5.

Turning to C11G U26C C31A A43U C61A, the yeast fitness was at most 0.5.

C11G C27U A43C A65G: the yeast fitness is at most 0.5.

With C11G C27A, the yeast fitness amounted to 0.715.

For C11G C27U, the yeast fitness was 0.706.

C11G G38C G58C U64A: the yeast fitness was at most 0.5.

For C11G C29G A45U, the yeast fitness is at most 0.5.

On to C11G G51C A65G, for which the yeast fitness worked out at 0.616.

Consider C11G C66U A69C, for which the yeast fitness was at most 0.5.

In the case of C11G U64A, the yeast fitness was found to be 0.623.

Take C11G U64C: the yeast fitness was determined as 0.567.

As for C11G C29U A57G, the yeast fitness was at most 0.5.

With C11G C24U A69C, the yeast fitness is at most 0.5.

C11G C30U U35A U53G C62U: the yeast fitness was at most 0.5.

For the variant C11G C30G A37U G41A U53C A69U, the yeast fitness amounted to 0.516.

On to C11G U16A U28C C29U G39A U59G U64A, for which the yeast fitness is at most 0.5.

Turning to C11G G17A C30G U59G, the yeast fitness is at most 0.5.

C11G C29U U35C A36C: the yeast fitness is at most 0.5.

For C11G C30G C33A A57C C61A, the yeast fitness came to 0.583.

As to C11G C34G C55G, the yeast fitness is at most 0.5.

C11G C34U C62G: the yeast fitness amounted to 0.542.

For C11G C29U C61A A65C, the yeast fitness was at most 0.5.

In the case of C11G C55U C61A, the yeast fitness worked out at 0.546.

As to C11G U32G A57C C62U, the yeast fitness was determined as 0.643.

Consider C11G G38A C61G, for which the yeast fitness is at most 0.5.

As for C11G G17C C34A A43C G56C C61A A65C, the yeast fitness is at most 0.5.

On to C11G U26C C49G, for which the yeast fitness was at most 0.5.

As for C11G C31A G39A G48A C61U A65C, the yeast fitness stood at 0.56.

Regarding C11G G68A A69G, the yeast fitness was at most 0.5.

With C11G C27U A37U C49U, the yeast fitness is at most 0.5.

As for C11G U28C A36G A43C, the yeast fitness is at most 0.5.

C11G U16A C31A A42G: the yeast fitness was determined as 0.573.

For C11G U28A G39A G48A G58C, the yeast fitness came to 0.543.

For C11G G18A C29U A40G C62U, the yeast fitness is at most 0.5.

Regarding C11G U16A C30A A69C, the yeast fitness is at most 0.5.

For the variant C11G C24U G48C, the yeast fitness was determined as 0.541.

For C11G G17C G63A, the yeast fitness was at most 0.5.

As to C11G C61G C62G, the yeast fitness is at most 0.5.

As to C11G C27A G38A C55G, the yeast fitness is at most 0.5.

Regarding C11G G38A G58A C60U, the yeast fitness was at most 0.5.

Turning to C11G G12C A20G A43G A45C G67A, the yeast fitness was at most 0.5.

For C11G C46A C61G A65G, the yeast fitness is at most 0.5.

On to C11G G17A C30G C61G, for which the yeast fitness is at most 0.5.

With C11G C29U A45C C66G, the yeast fitness was at most 0.5.

For the variant C11G G39C U47C G68C, the yeast fitness was at most 0.5.

As to C11G G18C C49U, the yeast fitness is at most 0.5.

As for C11G U32G A69C A70U, the yeast fitness was at most 0.5.

Regarding C11G G12C C33U C60U, the yeast fitness is at most 0.5.

C11G C29G G50C: the yeast fitness is at most 0.5.

Regarding C11G C60G C61U, the yeast fitness was 0.555.

Consider C11G C29U C30U, for which the yeast fitness was at most 0.5.

For the variant C11G U16A A21U G23C, the yeast fitness came out at 0.665.

With C11G C30G, the yeast fitness is at most 0.5.

Take C11G C30U: the yeast fitness is 0.643.

For C11G U47C, the yeast fitness was 0.687.

On to C11G U47A, for which the yeast fitness worked out at 0.686.

On to C11G U47G, for which the yeast fitness is at most 0.5.

As for C11G C24U G25A U47G, the yeast fitness is at most 0.5.

With C11G C62U C66U, the yeast fitness was at most 0.5.

For the variant C11G U16A G67A, the yeast fitness amounted to 0.536.

C11G C46U C62U: the yeast fitness is at most 0.5.

In the case of C11G G52C G67C, the yeast fitness is at most 0.5.

Take C11G C30A C62G G68C: the yeast fitness is at most 0.5.

In the case of C11G U53A C55U G56C, the yeast fitness is at most 0.5.

Take C11G U28A C62A: the yeast fitness is at most 0.5.

Consider C11G C49U C66U, for which the yeast fitness is at most 0.5.

For the variant C11G C29G C31G A37U, the yeast fitness worked out at 0.674.

Turning to C11G G23C A36G A37G A70G, the yeast fitness worked out at 0.55.

As for C11G C24U C31G C33U A43U, the yeast fitness was at most 0.5.

For C11G C27U U28A G52A C55U, the yeast fitness is at most 0.5.

On to C11G U13G C55G C66U, for which the yeast fitness was at most 0.5.

As for C11G U16G C55A, the yeast fitness is at most 0.5.

C11G C49U G58C: the yeast fitness was determined as 0.597.

Turning to C11G G51U, the yeast fitness is 0.601.

As to C11G G12A C24A C30G C46U C66G, the yeast fitness was found to be 0.585.

On to C11G U28C C34U G44C G50C U53C, for which the yeast fitness was at most 0.5.

For the variant C11G G12C A20C C24G G39C C60A, the yeast fitness is at most 0.5.
